Source: PubChem BioAssay (several laboratories)
SKKanGAS inh: S. pyogenes SKKanGAS growth inhibitors in kanamycin, primary screen, streptokinase expression inhibitor project, SKKanGAS strain, BacTiter-Glo luminescence; 6 h; inhibition, % at 7.5 µM; 300,000 tested, 1.3% active; AID 1662, 2009;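 active = mean replicate score, as percent of positive control median, at least 50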;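 also: strain carries kanamycin resistance gene driven by streptokinase promoter and grows in 40 µg/ml kanamycin; loss of luminescence reflects streptokinase promoter inhibition or plain growth inhibition; 0% = median of DMSO wells and 100% = positive control at its reference dose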
Lmaj promast: Leishmania major promastigote growth inhibition, primary screen | inhibition, % at 10 µM | Leishmania major promastigotes, resazurin fluorescence viability | 200,000 tested, 9% active; in the data active = inhibition above about 50%;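 also: promastigotes grown with compound for 44 hours at 28 °C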
Beta apoptosis: inhibitors of cytokine-induced beta cell apoptosis, primary screen, luminescence; protection from apoptosis, % (no concentration beside the values); INS-1E cytokine-induced death, ATP luminescence, 48 h; percent of positive-control rescue, neutral wells zero; AID 435005, 2010; 300,000 tested, 0.8% active;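 active = Every replicate reaches about 75%, or at least half do and their mean reaches it too, limit read from the data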;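 also: 0% = cytokine-treated negative control wells and 100% = positive control rescue; higher means more ATP so stronger rescue from cytokine killing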
T cruzi inh: inhibitors of intracellular T. cruzi growth, primary screen, luminescence, NIH3T3 host cells; T. cruzi beta-gal in NIH3T3, 90 h; inhibition, % (concentration not given with the values); 300,000 tested, 1.4% active; AID 1885, 2009;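 active = mean inhibition across valid replicates above about 55%, limit read from the data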;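 also: signal also drops with host cell toxicity which is not excluded here; 0% = plate median of DMSO wells and 100% = zero luminescence signal; higher percent means less beta-gal luminescence so fewer parasites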
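Assay system: NIH/3T3 host cells with β-galactosidase reporter T. cruzi; input: 5,000 host fibroblasts per well; compound: single 50 nL compound addition per well in DMSO; timing: ≥90 h infection period, 3 h prior cell attachment; measured by: GalScreen β-gal luminescence, detergent lysis, 60 min; evaluation: percent inhibition of parasite-derived β-gal signal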
CSC inhib: cancer stem cell viability inhibitors, primary screen, luminescence; cancer stem cell-like cells viability; inhibition, % at 7.5 µM; 300,000 tested, 1.1% active; in the data active = inhibition above about 75%; tested in HMLE shEcad cells
Mdm2-MdmX inh: inhibitors of human Mdm2-MdmX association, primary screen, cell-based, luminescence, split luciferase, SaOS-2, uHTS. AID 485346, 2010. 330,000 tested, 3% active. inhibition, % at 8 µM. SaOS-2 split-luciferase Mdm2/MdmX complementation;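 active = inhibition of at least 50% at 8 µM in the primary screen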
Target sequence (O15151 whole entry, looked up): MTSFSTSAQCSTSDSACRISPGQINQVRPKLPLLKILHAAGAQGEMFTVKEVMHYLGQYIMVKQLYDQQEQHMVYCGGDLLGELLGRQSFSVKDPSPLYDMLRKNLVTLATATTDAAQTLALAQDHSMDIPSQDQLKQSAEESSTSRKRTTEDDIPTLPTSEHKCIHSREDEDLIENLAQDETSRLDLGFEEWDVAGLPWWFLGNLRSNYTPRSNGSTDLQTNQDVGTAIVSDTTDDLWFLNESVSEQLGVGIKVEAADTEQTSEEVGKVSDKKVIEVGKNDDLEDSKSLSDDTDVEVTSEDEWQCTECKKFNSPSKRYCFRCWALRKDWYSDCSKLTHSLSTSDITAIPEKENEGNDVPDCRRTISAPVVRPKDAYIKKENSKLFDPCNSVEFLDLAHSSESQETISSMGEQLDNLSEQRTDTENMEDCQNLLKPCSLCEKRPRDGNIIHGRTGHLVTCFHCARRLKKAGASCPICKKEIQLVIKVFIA
Target sequence (Q00987 whole entry, looked up): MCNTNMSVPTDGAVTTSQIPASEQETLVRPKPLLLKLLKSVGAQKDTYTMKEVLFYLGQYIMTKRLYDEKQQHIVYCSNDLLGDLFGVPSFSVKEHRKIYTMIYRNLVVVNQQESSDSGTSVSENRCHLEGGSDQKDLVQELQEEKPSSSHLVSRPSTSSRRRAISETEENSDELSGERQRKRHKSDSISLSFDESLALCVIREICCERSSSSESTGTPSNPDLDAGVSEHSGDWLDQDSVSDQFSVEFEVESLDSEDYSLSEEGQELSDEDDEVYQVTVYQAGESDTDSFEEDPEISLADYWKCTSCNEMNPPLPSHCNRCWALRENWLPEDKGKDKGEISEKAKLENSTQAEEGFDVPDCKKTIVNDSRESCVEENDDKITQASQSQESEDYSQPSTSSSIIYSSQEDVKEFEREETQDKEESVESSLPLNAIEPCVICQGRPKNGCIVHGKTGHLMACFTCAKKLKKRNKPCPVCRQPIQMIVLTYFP
Active calls of the source: *; / = no result given. An excerpt weighted towards active compounds, which were near 9.4% of everything screened.

SMILES	SKKanGAS inh	Lmaj promast	Beta apoptosis	T cruzi inh	CSC inhib	Mdm2-MdmX inh
CCOC(=O)C1CCC(CNCc2ccccc2C)CC1 (stereo not given)	13	95*	-5	17	6	-3
Nc1cc2c(cc1O)CCCC2	1	0	-1	-24	-3	15
CCn1cc(C(=O)NCCc2ccccc2)c(=O)c2cc(F)c(N3CCN(C)CC3)cc21	5	97*	4	-3	20	32
Cc1ccc(C)c(OCC(O)CN2CCc3ccccc3C2)c1C (stereo not given)	3	/	4	0	25	-23
CCOc1ccc(/C=C2\SC(=O)N(CCNC(=O)C3COc4ccccc4O3)C2=O)cc1OC (stereo not given)	4	71*	-2	0	8	22
O=C(NCC(c1cccnc1)N1CCN(c2ccccc2F)CC1)c1ccco1 (stereo not given)	-2	89*	-3	39	-8	-2
OC1(c2ccccc2)CCN(Cc2ccccc2)CC1	0	83*	-15	2	-4	-2
O=[N+]([O-])c1nn(-c2ccc3c(c2)OCCO3)n(O)c1=NCc1ccc(F)cc1	3	97*	2	61*	-4	-73
O=C(NNc1nc2cc3c(cc2s1)OCO3)c1cccc(F)c1	-8	55*	-3	-3	14	15
COc1ccc(NC(=O)C(c2ccccc2)N2CCN(c3ccccn3)CC2)cc1Cl (stereo not given)	-1	13	7	18	-4	-1
O=C1c2cccc3c(N4CCOCC4)c([N+](=O)[O-])cc(c23)C(=O)N1c1cccc2ccccc12	31	11	4	12	15	10
CCc1nnc(NC(=O)CSc2nnc(-c3ccncc3)n2C)s1	-2	-6	1	-6	-9	-11
CCn1c(/C=C/N(C(C)=O)c2ccccc2)[n+](CC)c2ccc(Cl)cc21	4	18	-4	9	6	-1
CC(=O)N1CCN(c2ccc(Oc3ccc([N+](=O)[O-])c(C(F)(F)F)c3)cc2)CC1	-1	/	95*	13	-4	49
CC1CN(S(=O)(=O)c2ccc(F)cc2)C(C)N1C(=O)N1CCOCC1 (stereo not given)	-6	/	8	4	-35	-4
COC(=O)C1=C(C)N(c2cc(C)cc(C)c2)/C(=C/c2ccc(O)cc2)C1=O	8	99*	7	34	/	37
CCOC(=O)C1(Cc2cccc(Cl)c2)CCCN(C(=O)c2cccc(C)n2)C1 (stereo not given)	-7	-2	-7	14	-7	-19
CCC(Sc1nc2ccncc2[nH]1)C(=O)Nc1ccc(C)c(Cl)c1 (stereo not given)	2	/	0	62*	0	-4
C=CCn1c(SCN2C(=O)c3ccccc3C2=O)nc2ccc(Cl)cc2c1=O	-2	-5	98*	-25	3	23
CNc1ccc(Br)cc(C(=O)/C=C/c2ccc(OC)cc2OC)c1=O	26	6	-9	-10	-11	12
COc1ccc2nc(NNC(=O)c3cc(=O)c4ccccc4o3)sc2c1	50*	2	7	-5	9	21
COc1ccc(F)cc1C(=O)C1CCCN(Cc2cnc(N3CCCC3)s2)C1 (stereo not given)	-13	8	0	57*	-11	-15
COc1ccc(-c2noc3c2-c2nc(-c4ccc(C)cc4)sc2CC3)cc1	2	/	-1	-5	-5	17
COc1ccc(C(=O)NCCCCCCNC(=O)c2ccc(OC)cc2)cc1	-7	/	-3	-3	-14	13
CCOC(=O)N1CCN(C(=O)C2CCC(=O)N(CCCN3CCCC3=O)C2)CC1 (stereo not given)	0	/	-1	-7	-14	-7
SMILES	SKKanGAS inh	Lmaj promast	Beta apoptosis	T cruzi inh	CSC inhib	Mdm2-MdmX inh
CCCC(=O)N(CCN(C(=O)CCC)c1ccccc1)c1ccccc1	4	-2	79*	10	-18	31
O=C(Nc1cccc(Cl)c1Cl)C1CCCC1	3	/	/	-5	/	26
Cc1cccc(Cn2ccc(NC(=O)c3ccc4c(c3)OCO4)n2)c1	-9	60*	-4	18	8	14
CCN(CC)S(=O)(=O)c1cccc(-c2nnc(SCCCC(=O)c3ccccc3)o2)c1	7	11	10	66*	-4	22
COc1ccc(-c2[nH]ncc2CN(Cc2nccn2C)C(C)C)c(F)c1	-9	1	-2	8	-16	11
Cc1cc(C(=O)NC2CCCc3c2cnn3-c2ccccc2F)nc(C)n1 (stereo not given)	-8	/	-16	-2	13	15
CCOC(=O)C1=C(c2ccccc2)Nc2ncnn2C1c1cccc(OC)c1OC (stereo not given)	-1	100*	1	12	-6	4
CCCC(O)(c1ccc(Cl)cc1)C(CN1CCOCC1)c1ccc(Cl)cc1 (stereo not given)	30	/	7	-9	94*	14
N#C/C(=C\c1ccc([N+](=O)[O-])cc1)C(=O)NCCCn1ccnc1	0	/	-3	0	3	5
C=CCn1c(NC(=O)c2ccc(C)cc2)nc2ccccc21	59*	/	17	61*	7	-44
COc1ccc(-c2nc3cc(C)ccn3c2NC(=O)c2c(F)cccc2Cl)cc1	5	/	7	-5	-5	4
COC(=O)c1ccc(C2c3c(oc4ccc(Cl)cc4c3=O)C(=O)N2CCN2CCOCC2)cc1 (stereo not given)	-20	/	-3	2	4	6
O=C(c1cc([N+](=O)[O-])cc([N+](=O)[O-])c1)N1CCN(Cc2ccc3c(c2)OCO3)CC1	-1	34	3	66*	1	-17
CC1(c2ccccc2)CC(C)(C)N(C(=O)C2CCCO2)c2ccccc21 (stereo not given)	-6	87*	-27	10	15	14
COc1ccc(-c2oc3c4c(cc(OC)c3c(=O)c2CC=C(C)C)OC(C)(C)C=C4)c(OC)c1	40	/	9	65*	101*	39
C/C(=N\OC(=O)NC1CCCCC1)c1sc(-c2ccccc2)nc1C	2	19	11	58*	50	-13
COCCN1CCC(CNCc2cn(-c3cc(C)ccc3C)nc2-c2ccccc2)C1 (stereo not given)	3	100*	-9	24	/	46
CC(=O)c1ccc(NC(=S)N2CCN(c3cccc(Cl)c3)CC2)cc1	35	23	-2	-26	-12	19
CCCn1c(Cc2ccccc2)nnc1SC(C)C(=O)NC1CC1 (stereo not given)	/	/	-5	/	-3	19
CNCc1ccccc1Sc1ccc(O)c(O)c1	5	-8	-1	31	85*	/
